High-throughput results as filed in PubChem BioAssay.
FGF22 binding – binders of human FGF22 protein, primary screen, FGF22 synaptogenesis inhibitor project, biophysical, thermal shift, single point; Fibroblast growth factor 22 (Homo sapiens), Q9HCT0; recombinant FGF22 thermal shift, SYPRO orange fluorescence; percent of sucrose octasulfate shift, DMSO zero; activity (Tm shift, normalised), % at 9.99 µM; 340,000 tested, 1.5% active; AID 651658, 2012;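 active = mean Tm shift, scaled 0 neutral to 100 positive control, at about 1.3% or above, every replicate too, limit read from the data; inconclusive = no clear call, values can overlap the other calls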
Target sequence (Q9HCT0 whole entry, looked up): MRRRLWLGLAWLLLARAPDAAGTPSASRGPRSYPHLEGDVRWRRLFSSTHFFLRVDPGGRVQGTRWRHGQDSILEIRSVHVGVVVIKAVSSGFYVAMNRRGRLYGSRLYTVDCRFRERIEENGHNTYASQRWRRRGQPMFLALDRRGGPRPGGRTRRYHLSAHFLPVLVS
Xi reactivation – activators of inactive X chromosome reactivation, primary screen, imaging, XiGFP fibroblasts, GFP high-content imaging, set 2. 360,000 tested, 0.055% active. activation, % at 7.58 µM. XiGFP mouse fibroblasts, % GFP-positive cells imaging, 3 d; cells co-treated with 5-aza-dC sensitizer; scaled so ellipticine positive control = 100%;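 active = mean normalized replicate activation at least 10% and every replicate at or above 10%; inconclusive = only one of the two criteria met; inactive = mean below 10% and not all replicates reach 10%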;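 note: 0% = median of on-plate neutral control wells and 100% = ellipticine 6 µM median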
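Assay system: SV40-immortalized XiGFP fibroblast cells, line 68-5-11; buffer or medium: DMEM plus 5-aza-dC sensitizer; compound: one concentration, pinned; timing: compounds 3 days, fix/stain 15 min at room temperature; benchmarks: positive control ellipticine, 6 µM final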
SIRT5 inh – SIRT5 desuccinylase inhibitors, primary screen, biochemical, fluorescence imaging, single point, set 5; NAD-dependent protein deacylase sirtuin-5, mitochondrial (Homo sapiens), Q9NXA8; Purified SirT5, succinyl-peptide AMC, trypsin-coupled fluorescence; 330,000 tested, 1.1% active; inhibition, % at 15 µM; in the data active = inhibition above about 15%; inconclusive = no clear call, values can overlap the other calls
Target sequence (Q9NXA8 whole entry, looked up): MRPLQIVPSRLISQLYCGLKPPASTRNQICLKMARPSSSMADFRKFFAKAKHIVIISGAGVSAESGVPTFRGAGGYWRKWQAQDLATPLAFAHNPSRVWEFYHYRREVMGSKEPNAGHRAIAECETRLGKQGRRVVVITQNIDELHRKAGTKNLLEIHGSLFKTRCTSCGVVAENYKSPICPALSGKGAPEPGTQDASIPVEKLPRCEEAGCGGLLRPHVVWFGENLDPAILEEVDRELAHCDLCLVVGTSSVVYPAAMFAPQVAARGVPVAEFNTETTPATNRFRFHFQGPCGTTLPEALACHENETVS
FN deposition inh – inhibitors of fibronectin matrix deposition, primary screen, AH1F cells, Alexa488-fibronectin fluorescence, plate reader | 350,000 tested, 0.086% active | AH1F fibroblasts, overnight | inhibition, % at 12.6 µM;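 active = mean inhibition across replicates of 30% or more, regardless of how many single replicates reach that level; inconclusive = mean under 30% yet at least half of replicates reach 30%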;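 note: positive control wells lacked labelled fibronectin entirely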
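Material: AH1F fibroblasts assembling fluorescent fibronectin matrix; amount: 10000 AH1F cells/well; medium: DMEM, 2% serum; reagent: Alexa488-fibronectin, 24 nM final in well; dosing: single compound dose, delivered by pin transfer; incubation: 1 h adhesion, overnight exposure; detection: fluorescence after three HBSS washes, excitation 485 nm, emission 525 nm; measure: fibronectin deposition inhibition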
ARNT TACC3 PPI – disruptors of ARNT/TACC3 protein interaction, primary screen, biochemical, AlphaScreen, single concentration; Transforming acidic coiled-coil-containing protein 3 (Homo sapiens), Q9Y6A5; AlphaScreen His-ARNT PAS-B/GST-TACC3 binding, luminescence; TACC3 fragment carries E629A point mutation; inhibition, % at 9.99 µM; 390,000 tested, 0.66% active; AID 623870, 2012;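 active = mean inhibition of replicates at least 50% and at least half of replicates each reaching 50%; inconclusive = half or more replicates reach 50% but mean below 50%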;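 note: 0% = complete ARNT plus TACC3 wells and 100% = ARNT alone without TACC3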
DENV2 CPE rescue – inhibitors of DENV2 cytopathic effect, primary screen, cell-based, plate reader, single concentration. DENV2-infected cells, cytopathic effect rescue. CPE inhibition, % at 9.99 µM. 350,000 tested, 1.7% active; in the data active = CPE inhibition above about 20%, passing the limit was not always enough; inconclusive = no clear call, values can overlap the other calls; tested in BHK-21 cells;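 note: 0% = median of neutral control wells and 100% = median of positive control wells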
Starred values were filed as active, the others as inactive; ? = inconclusive; · = no result shown; ! = a repeat was not active. In the library only some 3.8% were active in any assay of this set; here they are far more common.

SMILES	FGF22 binding	Xi reactivation	SIRT5 inh	FN deposition inh	ARNT TACC3 PPI	DENV2 CPE rescue
C[C@H]1CN([C@@H](C)CO)S(=O)(=O)c2ccc(-c3ccncc3)cc2O[C@@H]1CN(C)C(=O)c1cccc(F)c1	-0.1	0.2	5.2	4.2	·	3.1
Oc1c(CN2CCN(c3ccccn3)CC2)cc(Cl)c2cccnc12	·	·	·	·	59.6*	·
O=C(COC(=O)c1ccc(O)cc1)Nc1ncc(Cl)cc1Cl	43.7*	0.0	1.8	2.1	-4.3	3.9
Cc1c(Br)c([N+](=O)[O-])nn1C(C)C(=O)N1CCc2ccccc2C1 (centres undefined)	-0.2	0.0	3.7	-5.5	-0.9	23.6*
CC1(C)S[C@@H]2[C@H](NC(=O)Cc3ccccc3)C(=O)N2[C@H]1C(=O)O	0.1	0.1	-1.4	-8.4	-7.9	-9.9
C[C@H](CO)N1C[C@H](C)[C@@H](CN(C)Cc2ccc(Oc3ccccc3)cc2)Oc2cc(Br)ccc2S1(=O)=O	0.0	0.0	-2.0	-3.4	·	25.0*!
CCOC(=O)N1CCC(NCCNC(=O)c2ccc(F)c(F)c2)CC1	0.1	0.4	-0.7	1.8	-7.3	21.1*
O=C(Nc1ccccc1)Nc1cc(Cl)cc(Cl)c1	·	·	·	·	-2.7	·
O=S(=O)(N[C@H]1CC[C@H](CCn2cc(C3CC3)nn2)O[C@H]1CO)c1ccc(F)cc1	0.1	-0.1	-0.5	·	-5.3	-7.3
NC(c1csc(Nc2cc(Oc3ccccc3)ncn2)n1)C1CCCCC1 (centres undefined)	0.0	0.0	·	6.4	·	7.6
COC(=O)c1ccc(/C=N/NC(=O)CNc2cccc(C)c2)cc1	0.4	0.0	24.1*	1.5	·	-1.6
Cc1ccc(C(=O)N/N=C\C=C\c2ccc(Br)cc2)cn1	43.5*	0.0	-3.4	-1.4	8.6	1.4
C[C@@H]1CN([C@@H](C)CO)C(=O)c2cc(-c3ccccc3)cnc2O[C@@H]1CN(C)C(=O)C1CCOCC1	0.0	-0.7	-6.3	4.2	-7.0	4.7
O=C(C[C@@H]1CC[C@H]2[C@@H](COC[C@H](O)CN2C(=O)Nc2cccc(F)c2)O1)NCCCN1CCOCC1	-0.2	0.1	7.3	2.3	0.5	-9.2
COc1ccc2cc(C(=O)N/N=C/c3sc4ccccc4c3O)ccc2c1	-0.1	2.0	-9.0	-9.7	64.5*	12.7
CC(=O)c1ccc(OCCCC(=O)NC2CCCc3ccccc32)cc1 (centres undefined)	0.0	-0.1	·	-9.2	-2.3	22.2*
CC(C)c1ccccc1NC(=S)NC(C)c1ccccc1 (centres undefined)	43.6*	0.1	-1.6	-8.5	5.0	4.9
N#Cc1cc2cc3c(cc2nc1Cl)OCCO3	0.3	0.0	-6.0	2.3	·	40.7*
C[C@@H]1CN([C@H](C)CO)C(=O)c2cc(NC(=O)Cn3cnnn3)ccc2O[C@H]1CN(C)Cc1ccc2c(c1)OCO2	0.2	0.0	3.4	·	-2.0	21.1*
CO[C@H]1CN(C)C(=O)c2cc(NS(C)(=O)=O)ccc2OC[C@H](C)N(C(=O)CN(C)C)C[C@@H]1C	-0.4	0.3	-5.9	-0.6	-0.6	63.6*
CO[C@H]1CN(C)C(=O)c2ccc(NC(=O)Nc3cccc(F)c3)cc2OC[C@@H](C)N(C(=O)Nc2c(C)noc2C)C[C@@H]1C	0.0	-0.3	·	-13.6	3.0	25.2*
CC(C)NC(=O)Nc1ccc2c(c1)C(=O)N([C@@H](C)CO)C[C@H](C)[C@@H](CN(C)S(C)(=O)=O)OCCCC[C@H](C)O2	0.2	0.0	-0.1	-9.6	7.2	-1.5
CC(=O)C1C(c2cn(-c3ccccc3)nc2-c2cccs2)NC(=O)NC1(O)C(F)(F)F (centres undefined)	·	·	·	·	47.0*	·
C[C@@H]1CN([C@H](C)CO)C(=O)c2cccc(NC(=O)Nc3ccc4c(c3)OCO4)c2O[C@H]1CN(C)C(=O)NC1CCCCC1	-0.2	-0.5	-1.5	·	-7.2	?
C[C@@H](NC(=O)C[C@H]1CC[C@H](NC(=O)C2CC2)[C@@H](CO)O1)c1ccccc1	-0.1	-0.1	16.6*	-5.5	6.6	-3.9
SMILES	FGF22 binding	Xi reactivation	SIRT5 inh	FN deposition inh	ARNT TACC3 PPI	DENV2 CPE rescue
CCn1c(=O)cc(OCC(=O)Nc2ccc(OC)c(OC)c2)c2ccccc21	43.4*	0.2	-3.4	3.7	-8.9	3.7
C[C@H](CO)N1C[C@H](C)[C@@H](CN(C)C(=O)Nc2ccc3c(c2)OCO3)Oc2ccc(N(C)C)cc2C1=O	-0.5	-0.3	1.6	·	10.0*	-1.6
C[C@@H]1CN(C)C(=O)c2cccc(N)c2O[C@@H]1CN(C)S(C)(=O)=O	·	-0.1	·	0.4	·	·
Cc1noc(C)c1S(=O)(=O)Nc1ccc2c(c1)C(=O)N([C@@H](C)CO)C[C@H](C)[C@H](CN(C)Cc1ccc3c(c1)OCO3)OCCCC[C@@H](C)O2	-0.6	0.0	3.6	·	7.0	8.3
Nc1nc(SCc2nc(-c3ccccc3)no2)[nH]c(=O)c1-c1ccccc1	0.0	·	-0.5	·	·	4.9
Cc1cc(Cn2nc(C(=O)NCC3CC3)cc2-c2ccccc2)on1	0.0	-0.1	-2.5	-1.5	0.7	21.6*
COc1ccc(NC(=O)Nc2ccc3c(c2)C(=O)N([C@H](C)CO)C[C@H](C)[C@H](CN(C)S(=O)(=O)c2c(C)noc2C)OCCCC[C@@H](C)O3)cc1	0.1	0.2	·	·	7.4	4.5
C[C@@H]1CN([C@@H](C)CO)C(=O)Cc2cc(NC(=O)CCN3CCOCC3)ccc2O[C@H]1CN(C)S(=O)(=O)c1cccs1	0.4	0.0	-1.1	·	·	-1.5
COCC(=O)Nc1ccc2c(c1)[C@H]1C[C@@H](CC(=O)O)O[C@H](CO)[C@H]1O2	·	-0.1	5.0	·	·	1.8
NCC[C@H]1CC[C@@H](NC(=O)C2CCCC2)[C@H](CO)O1	-0.2	0.1	-3.6	·	30.1	-2.6
O=C(NC[C@@H]1[C@H](c2ccccc2)[C@H](CO)N1CC1CCCC1)c1ccccc1	0.0	0.1	-0.8	·	0.7	-10.3
COc1ccc(C#Cc2ccc([C@@H]3[C@@H](CO)N4CCCCN(S(=O)(=O)c5cn(C)cn5)C[C@@H]34)cc2)cc1	-0.9	0.0	0.9	·	9.8	9.8
